Reference: ChEMBL document CHEMBL1145430, “Synthesis and simple 18F-labeling of 3-fluoro-5-(2-(2-(fluoromethyl)thiazol-4-yl)ethynyl)benzonitrile as a high affinity radioligand for imaging monkey brain metabotropic glutamate subtype-5 receptors with positron emission tomography” (J Med Chem, 2007)

How the values were obtained:
[1] = molecular target: Metabotropic glutamate receptor 5 (Rattus norvegicus, UniProt P31424); experiment: Displacement of […] from mGluR5 in rat brain membrane; assay type: cell membranes
Procedure, shortened: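 Competition binding against [³H]MPEPy in rat whole-brain membranes (minus cerebellum and brainstem), homogenized in 50 mM Tris-HCl/saline pH 7.5, pelleted at 39 800 g. Membranes 5 mg/800 µL final. Competitor from 10 mM ethanol stock, final 0.01 nM to 1 mM. Incubated 1 h at 22 °C, filtered on PEI-soaked GF/B, washed with cold saline, scintillation counted. Three determinations.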

[2] = molecular target: 5-hydroxytryptamine receptor 1A (Homo sapiens, UniProt P08908); experiment: Displacement of [3H]8-OH-DPAT from 5HT1A receptor
[3] = molecular target: 5-hydroxytryptamine receptor 1B (Homo sapiens, UniProt P28222); experiment: Displacement of [3H]GR-125743 from 5HT1B receptor
[4] = molecular target: 5-hydroxytryptamine receptor 1D (Homo sapiens, UniProt P28221); experiment: Displacement of [3H]GR-125743 from 5HT1D receptor
[5] = molecular target: 5-hydroxytryptamine receptor 1E (Homo sapiens, UniProt P28566); experiment: Displacement of [3H]5-HT from 5HT1E receptor
[6] = molecular target: 5-hydroxytryptamine receptor 2A (Homo sapiens, UniProt P28223); experiment: Displacement of [3H]ketanserin from 5HT2A receptor
[7] = molecular target: 5-hydroxytryptamine receptor 2B (Homo sapiens, UniProt P41595); experiment: Displacement of [3H]LSD from 5HT2B receptor
[8] = molecular target: 5-hydroxytryptamine receptor 2C (Homo sapiens, UniProt P28335); experiment: Displacement of [3H]mesulergine from 5HT2C receptor
[9] = molecular target: Serotonin 3 (5-HT3) receptor; experiment: Displacement of [3H]zacopride from 5HT3 receptor; assay type: protein-complex assay, Homo sapiens
[10] = molecular target: 5-hydroxytryptamine receptor 5A (Homo sapiens, UniProt P47898); experiment: Displacement of [3H]LSD from 5HT5A receptor
[11] = molecular target: 5-hydroxytryptamine receptor 6 (Homo sapiens, UniProt P50406); experiment: Displacement of [3H]LSD from 5HT6 receptor
[12] = molecular target: 5-hydroxytryptamine receptor 7 (Homo sapiens, UniProt P34969); experiment: Displacement of [3H]LSD from 5HT7 receptor
[13] = Lipophilicity, log D of the compound; assay type: physicochemical; details: octanol/water
Procedure, shortened: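 Partition of the [18F]-labeled radioligand between n-octanol and sodium phosphate buffer (0.15 M, pH 7.4) was measured, following a general method described earlier.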

[14] = molecular target: Metabotropic glutamate receptor 1 (Homo sapiens, UniProt Q13255); experiment: Binding affinity at mGluR1
[15] = molecular target: Metabotropic glutamate receptor 2 (Homo sapiens, UniProt Q14416); experiment: Binding affinity at mGluR2
[16] = molecular target: Metabotropic glutamate receptor 4 (Homo sapiens, UniProt Q14833); experiment: Binding affinity at mGluR4
[17] = molecular target: Metabotropic glutamate receptor 6 (Homo sapiens, UniProt O15303); experiment: Binding affinity at mGluR6
[18] = molecular target: Metabotropic glutamate receptor 8 (Homo sapiens, UniProt O00222); experiment: Binding affinity at mGluR8
[19] = molecular target: Alpha-1A adrenergic receptor (Homo sapiens, UniProt P35348); experiment: Displacement of [3H]prazosin from adrenergic alpha-1A receptor
[20] = molecular target: Alpha-1B adrenergic receptor (Homo sapiens, UniProt P35368); experiment: Displacement of [3H]prazosin from adrenergic alpha-1B receptor
[21] = molecular target: Alpha-2A adrenergic receptor (Homo sapiens, UniProt P08913); experiment: Displacement of [3H][…] from adrenergic alpha2A receptor
[22] = molecular target: Alpha-2B adrenergic receptor (Homo sapiens, UniProt P18089); experiment: Displacement of [3H][…] from adrenergic alpha-2B receptor
[23] = molecular target: Alpha-2C adrenergic receptor (Homo sapiens, UniProt P18825); experiment: Displacement of [3H][…] from adrenergic alpha-2C receptor
[24] = molecular target: Beta-1 adrenergic receptor (Homo sapiens, UniProt P08588); experiment: Displacement of [125I]pindolol from adrenergic beta-1 receptor
[25] = molecular target: Beta-2 adrenergic receptor (Homo sapiens, UniProt P07550); experiment: Displacement of [125I]pindolol from adrenergic beta-2 receptor
[26] = molecular target: D(1A) dopamine receptor (Homo sapiens, UniProt P21728); experiment: Displacement of [3H]SCH-23390 from dopamine D1 receptor
[27] = molecular target: D(2) dopamine receptor (Homo sapiens, UniProt P14416); experiment: Displacement of [3H]N-methylspiperone from dopamine D2 receptor
[28] = molecular target: D(3) dopamine receptor (Homo sapiens, UniProt P35462); experiment: Displacement of [3H]N-methylspiperone from dopamine D3 receptor
[29] = molecular target: D(4) dopamine receptor (Homo sapiens, UniProt P21917); experiment: Displacement of [3H]N-methylspiperone from dopamine D4 receptor
[30] = molecular target: D(1B) dopamine receptor (Homo sapiens, UniProt P21918); experiment: Displacement of radiolabeled SKF-38393 from dopamine D5 receptor
[31] = molecular target: Sigma non-opioid intracellular receptor 1 (Homo sapiens, UniProt Q99720); experiment: Binding affinity to sigma1 receptor
[32] = Displacement of [3H]MK-801 from NMDA receptor; design: species or system Homo sapiens
[33] = molecular target: Muscarinic acetylcholine receptor M1 (Homo sapiens, UniProt P11229); experiment: Displacement of [3H]QNB from muscarinic M1 receptor
[34] = molecular target: Muscarinic acetylcholine receptor M2 (Homo sapiens, UniProt P08172); experiment: Displacement of [3H]QNB from muscarinic M2 receptor
[35] = molecular target: Muscarinic acetylcholine receptor M3 (Homo sapiens, UniProt P20309); experiment: Displacement of [3H]QNB from muscarinic M3 receptor
[36] = molecular target: Muscarinic acetylcholine receptor M4 (Homo sapiens, UniProt P08173); experiment: Displacement of [3H]QNB from muscarinic M4 receptor
[37] = molecular target: Muscarinic acetylcholine receptor M5 (Homo sapiens, UniProt P08912); experiment: Displacement of [3H]QNB from muscarinic M5 receptor
[38] = molecular target: Delta-type opioid receptor (Homo sapiens, UniProt P41143); experiment: Displacement of [3H]DADLE from delta opioid receptor
[39] = molecular target: Mu-type opioid receptor (Homo sapiens, UniProt P35372); experiment: Displacement of [3H]diprenorphine from mu opioid receptor
[40] = molecular target: Kappa-type opioid receptor (Homo sapiens, UniProt P41145); experiment: Displacement of [3H]bremazocine from kappa opioid receptor
[41] = molecular target: Sodium-dependent dopamine transporter (Homo sapiens, UniProt Q01959); experiment: Displacement of [3H]WIN-35428 from DAT
[42] = molecular target: Sodium-dependent noradrenaline transporter (Homo sapiens, UniProt P23975); experiment: Displacement of [3H]nisoxitine from NET
[43] = molecular target: Sodium-dependent serotonin transporter (Homo sapiens, UniProt P31645); experiment: Displacement of [3H]citalopram from SERT
[44] = molecular target: Histamine H1 receptor (Homo sapiens, UniProt P35367); experiment: Binding affinity to histamine H1 receptor
[45] = molecular target: Histamine H2 receptor (Homo sapiens, UniProt P25021); experiment: Binding affinity to from histamine H2 receptor
[46] = molecular target: Histamine H3 receptor (Homo sapiens, UniProt Q9Y5N1); experiment: Binding affinity to histamine H3 receptor
[47] = molecular target: Histamine H4 receptor (Homo sapiens, UniProt Q9H3N8); experiment: Binding affinity to histamine H4 receptor

Metabotropic glutamate receptor 5, sequence (P31424 whole entry): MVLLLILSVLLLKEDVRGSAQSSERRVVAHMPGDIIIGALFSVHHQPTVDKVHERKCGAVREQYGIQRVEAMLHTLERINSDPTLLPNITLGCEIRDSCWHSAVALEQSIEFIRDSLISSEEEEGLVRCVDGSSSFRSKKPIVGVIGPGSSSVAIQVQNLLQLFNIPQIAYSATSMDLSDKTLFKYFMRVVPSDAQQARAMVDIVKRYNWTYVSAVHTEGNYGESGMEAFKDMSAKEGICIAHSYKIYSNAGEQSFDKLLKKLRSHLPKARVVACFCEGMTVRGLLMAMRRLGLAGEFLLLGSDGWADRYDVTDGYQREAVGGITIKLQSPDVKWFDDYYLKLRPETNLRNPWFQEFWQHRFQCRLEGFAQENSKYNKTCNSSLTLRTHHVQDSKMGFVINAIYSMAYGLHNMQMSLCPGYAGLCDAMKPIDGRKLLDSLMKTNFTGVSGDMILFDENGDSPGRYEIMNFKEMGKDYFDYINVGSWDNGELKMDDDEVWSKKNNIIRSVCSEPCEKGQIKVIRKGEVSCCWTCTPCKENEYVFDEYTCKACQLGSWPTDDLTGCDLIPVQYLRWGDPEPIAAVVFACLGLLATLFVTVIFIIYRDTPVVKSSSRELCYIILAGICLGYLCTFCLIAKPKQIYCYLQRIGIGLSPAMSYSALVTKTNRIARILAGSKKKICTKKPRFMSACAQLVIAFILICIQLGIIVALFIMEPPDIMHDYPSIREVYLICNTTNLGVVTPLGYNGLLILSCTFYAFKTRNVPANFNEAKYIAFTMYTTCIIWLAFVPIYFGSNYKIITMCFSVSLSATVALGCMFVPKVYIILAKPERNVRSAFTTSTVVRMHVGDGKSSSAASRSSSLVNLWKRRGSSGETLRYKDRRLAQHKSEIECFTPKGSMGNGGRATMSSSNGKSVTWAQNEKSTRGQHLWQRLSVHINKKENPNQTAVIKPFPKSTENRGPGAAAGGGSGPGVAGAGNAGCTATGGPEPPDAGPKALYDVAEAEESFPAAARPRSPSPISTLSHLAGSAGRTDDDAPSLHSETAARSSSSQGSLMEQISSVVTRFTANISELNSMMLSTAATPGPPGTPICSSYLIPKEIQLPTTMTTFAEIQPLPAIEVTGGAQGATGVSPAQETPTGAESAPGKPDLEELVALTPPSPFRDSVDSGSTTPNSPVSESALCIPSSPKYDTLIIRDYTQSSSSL
5-hydroxytryptamine receptor 5A, sequence (P47898 whole entry): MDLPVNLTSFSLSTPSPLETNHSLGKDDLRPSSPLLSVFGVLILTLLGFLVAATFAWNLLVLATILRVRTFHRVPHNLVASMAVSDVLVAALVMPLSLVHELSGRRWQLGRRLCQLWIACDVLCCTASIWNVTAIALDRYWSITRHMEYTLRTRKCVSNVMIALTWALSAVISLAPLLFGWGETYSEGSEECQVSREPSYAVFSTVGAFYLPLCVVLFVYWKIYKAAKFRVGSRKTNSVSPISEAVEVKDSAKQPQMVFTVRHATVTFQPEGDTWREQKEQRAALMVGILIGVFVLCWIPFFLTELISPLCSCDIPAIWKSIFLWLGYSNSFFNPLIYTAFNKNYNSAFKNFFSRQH
Muscarinic acetylcholine receptor M3, sequence (P20309 whole entry): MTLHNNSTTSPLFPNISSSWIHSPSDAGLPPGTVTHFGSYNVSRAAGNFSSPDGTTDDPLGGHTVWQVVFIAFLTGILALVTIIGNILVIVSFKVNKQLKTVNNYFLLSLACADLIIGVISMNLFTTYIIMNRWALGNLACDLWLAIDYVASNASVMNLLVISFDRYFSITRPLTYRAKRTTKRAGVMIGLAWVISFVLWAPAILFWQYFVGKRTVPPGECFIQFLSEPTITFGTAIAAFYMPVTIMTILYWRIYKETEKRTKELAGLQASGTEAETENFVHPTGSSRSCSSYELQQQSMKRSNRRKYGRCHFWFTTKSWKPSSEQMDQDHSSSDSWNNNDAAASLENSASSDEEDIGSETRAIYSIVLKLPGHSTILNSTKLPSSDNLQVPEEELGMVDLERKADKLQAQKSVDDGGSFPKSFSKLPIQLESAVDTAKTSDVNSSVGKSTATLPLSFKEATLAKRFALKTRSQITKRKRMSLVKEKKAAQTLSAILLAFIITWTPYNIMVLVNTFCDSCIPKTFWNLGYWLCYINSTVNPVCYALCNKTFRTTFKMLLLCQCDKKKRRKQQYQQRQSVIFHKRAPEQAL
Delta-type opioid receptor, sequence (P41143 whole entry): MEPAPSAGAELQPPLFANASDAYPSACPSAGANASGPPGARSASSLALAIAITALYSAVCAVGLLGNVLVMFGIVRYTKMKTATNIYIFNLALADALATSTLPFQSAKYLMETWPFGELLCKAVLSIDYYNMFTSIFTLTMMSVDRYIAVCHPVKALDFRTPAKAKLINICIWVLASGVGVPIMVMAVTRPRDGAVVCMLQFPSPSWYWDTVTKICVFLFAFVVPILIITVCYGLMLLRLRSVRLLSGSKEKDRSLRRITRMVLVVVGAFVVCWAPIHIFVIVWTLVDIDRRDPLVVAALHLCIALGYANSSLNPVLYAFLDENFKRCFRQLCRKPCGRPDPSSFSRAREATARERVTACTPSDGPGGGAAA
Histamine H2 receptor, sequence (P25021 whole entry): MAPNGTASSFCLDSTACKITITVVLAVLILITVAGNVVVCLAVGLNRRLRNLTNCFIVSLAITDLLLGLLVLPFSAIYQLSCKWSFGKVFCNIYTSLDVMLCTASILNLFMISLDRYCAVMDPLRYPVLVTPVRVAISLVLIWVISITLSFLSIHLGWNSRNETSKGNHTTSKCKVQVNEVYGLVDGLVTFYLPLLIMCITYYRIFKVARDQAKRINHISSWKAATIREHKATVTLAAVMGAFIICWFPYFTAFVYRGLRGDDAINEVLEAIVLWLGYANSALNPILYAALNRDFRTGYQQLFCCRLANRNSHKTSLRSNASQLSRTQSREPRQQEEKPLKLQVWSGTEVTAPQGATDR
Muscarinic acetylcholine receptor M1, sequence (P11229 whole entry): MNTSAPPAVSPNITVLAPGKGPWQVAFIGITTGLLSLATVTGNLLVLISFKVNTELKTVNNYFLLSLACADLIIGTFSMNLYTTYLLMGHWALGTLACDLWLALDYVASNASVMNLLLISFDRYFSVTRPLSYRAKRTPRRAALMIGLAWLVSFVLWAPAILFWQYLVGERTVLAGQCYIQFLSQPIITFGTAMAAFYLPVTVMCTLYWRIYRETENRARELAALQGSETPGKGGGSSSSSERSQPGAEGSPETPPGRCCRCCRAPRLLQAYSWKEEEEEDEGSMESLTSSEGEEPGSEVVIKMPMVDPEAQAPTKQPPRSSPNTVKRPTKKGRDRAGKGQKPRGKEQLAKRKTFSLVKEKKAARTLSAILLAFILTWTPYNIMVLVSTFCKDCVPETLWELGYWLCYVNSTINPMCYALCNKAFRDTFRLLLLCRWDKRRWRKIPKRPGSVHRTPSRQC
Muscarinic acetylcholine receptor M4, sequence (P08173 whole entry): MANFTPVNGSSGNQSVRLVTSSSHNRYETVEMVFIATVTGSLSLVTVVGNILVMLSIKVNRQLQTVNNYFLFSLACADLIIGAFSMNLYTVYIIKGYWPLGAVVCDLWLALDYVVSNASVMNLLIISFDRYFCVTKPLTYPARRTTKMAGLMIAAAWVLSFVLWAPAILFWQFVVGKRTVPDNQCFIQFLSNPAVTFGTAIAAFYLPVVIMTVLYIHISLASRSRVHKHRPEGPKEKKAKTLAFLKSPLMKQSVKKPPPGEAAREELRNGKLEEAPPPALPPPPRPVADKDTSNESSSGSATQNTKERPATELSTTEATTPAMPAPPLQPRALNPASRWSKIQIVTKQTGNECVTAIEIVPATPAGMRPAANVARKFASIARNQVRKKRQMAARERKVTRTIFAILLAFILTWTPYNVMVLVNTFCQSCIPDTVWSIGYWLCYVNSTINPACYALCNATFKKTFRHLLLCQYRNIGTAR
Alpha-1A adrenergic receptor, sequence (P35348 whole entry): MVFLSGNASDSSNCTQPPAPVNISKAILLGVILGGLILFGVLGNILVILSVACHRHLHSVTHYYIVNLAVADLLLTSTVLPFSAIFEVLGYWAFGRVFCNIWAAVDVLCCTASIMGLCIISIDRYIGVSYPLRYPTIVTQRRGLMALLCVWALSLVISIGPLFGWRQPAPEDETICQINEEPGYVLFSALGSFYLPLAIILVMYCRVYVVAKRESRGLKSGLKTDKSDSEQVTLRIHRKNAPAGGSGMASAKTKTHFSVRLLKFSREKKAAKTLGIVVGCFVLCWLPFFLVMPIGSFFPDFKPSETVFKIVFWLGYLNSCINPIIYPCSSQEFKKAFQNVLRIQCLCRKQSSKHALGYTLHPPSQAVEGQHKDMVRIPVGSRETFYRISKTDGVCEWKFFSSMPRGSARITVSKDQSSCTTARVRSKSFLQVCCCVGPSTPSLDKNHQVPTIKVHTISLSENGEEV
5-hydroxytryptamine receptor 1B, sequence (P28222 whole entry): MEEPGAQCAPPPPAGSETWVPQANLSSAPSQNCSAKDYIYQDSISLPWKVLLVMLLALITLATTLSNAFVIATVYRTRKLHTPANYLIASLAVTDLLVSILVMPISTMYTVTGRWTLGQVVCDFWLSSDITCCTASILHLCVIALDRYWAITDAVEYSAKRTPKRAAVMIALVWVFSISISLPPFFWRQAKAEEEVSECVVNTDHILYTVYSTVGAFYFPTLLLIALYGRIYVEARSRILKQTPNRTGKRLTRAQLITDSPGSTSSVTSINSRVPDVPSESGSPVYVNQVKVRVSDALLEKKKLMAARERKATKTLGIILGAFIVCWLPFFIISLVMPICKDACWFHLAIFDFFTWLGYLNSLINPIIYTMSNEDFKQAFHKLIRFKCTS
Sigma non-opioid intracellular receptor 1, sequence (Q99720 whole entry): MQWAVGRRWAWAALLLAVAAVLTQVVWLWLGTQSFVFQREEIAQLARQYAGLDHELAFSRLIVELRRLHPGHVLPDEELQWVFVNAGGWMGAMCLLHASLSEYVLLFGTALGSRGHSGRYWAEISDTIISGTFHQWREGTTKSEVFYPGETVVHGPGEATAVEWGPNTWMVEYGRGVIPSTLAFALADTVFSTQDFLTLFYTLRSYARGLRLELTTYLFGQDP

N#Cc1cccc(C#Cc2csc(CF)n2)c1
0.06 nM: IC50 [1]

COc1cccc(C#Cc2csc(CF)n2)c1
0.52 nM: IC50 [1]

N#Cc1cc(F)cc(C#Cc2csc(CF)n2)c1
2.18: logD [13]
> 10 µM: Ki [2] | Ki [3] | Ki [4] | Ki [5] | Ki [6] | Ki [7] | Ki [8] | Ki [9] | Ki [10] | Ki [11] | Ki [12] | Ki [14] | Ki [15] | Ki [16] | Ki [17] | Ki [18] | Ki [19] | Ki [20] | Ki [21] | Ki [22] | Ki [23] | Ki [24] | Ki [25] | Ki [26] | Ki [27] | Ki [28] | Ki [29] | Ki [30] | Ki [31] | Ki [32] | Ki [33] | Ki [34] | Ki [35] | Ki [36] | Ki [37] | Ki [38] | Ki [39] | Ki [40] | Ki [41] | Ki [42] | Ki [43] | Ki [44] | Ki [45] | Ki [46] | Ki [47]
0.036 nM: IC50 [1]
